For data set [1], the species on record is Homo sapiens. The data set can be described thus: Activation of recombinant human C-terminal 4His-tagged CYP46A1 delta(2 to 50) K358L mutant expressed in Escherichia coli at 20 uM using cholesterol as substrate measured after 30 mins in presence of cytochrome P450 oxidoreductase by gas chromatography-mass spectrometry. The gist of the method:
(§1)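 Fixed 20 μM test compound (final, 2% methanol) with 0.5 μM purified Δ(2-50)CYP46A1 (wild type or mutant) and 1.0 μM rat P450 oxidoreductase. Buffer: 50 mM KPi pH 7.2, 100 mM NaCl, 40 μg/mL dilauroylphosphatidylcholine, 40 μM cholesterol, catalase, NADPH-regenerating system. Run 30 min at 37 °C. 24-Hydroxycholesterol measured by GC-MS against a deuterated internal standard. Fold activation over no-activator control; mean ± SD, three independent experiments.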

The species named for data set [2] is Homo sapiens. The data set can be described thus: Activation of recombinant human C-terminal 4His-tagged CYP46A1 delta(2 to 50) Y427A mutant expressed in Escherichia coli at 20 uM using cholesterol as substrate measured after 30 mins in presence of cytochrome P450 oxidoreductase by gas chromatography-mass spectrometry. The gist of the method:
as §1

Data set [3] is filed under the species Homo sapiens. The data set can be described thus: Activation of recombinant human C-terminal 4His-tagged CYP46A1 delta(2 to 50) R415A mutant expressed in Escherichia coli at 20 uM using cholesterol as substrate measured after 30 mins in presence of cytochrome P450 oxidoreductase by gas chromatography-mass spectrometry. The gist of the method:
as §1

For data set [4], the species on record is Homo sapiens. The data set can be described thus: Activation of recombinant human C-terminal 4His-tagged CYP46A1 delta(2 to 50) F405A mutant expressed in Escherichia coli at 20 uM using cholesterol as substrate measured after 30 mins in presence of cytochrome P450 oxidoreductase by gas chromatography-mass spectrometry. The gist of the method: as §1
The species entered for data set [5] is Homo sapiens. In words: Activation of recombinant human C-terminal 4His-tagged CYP46A1 delta(2 to 50) K358A mutant expressed in Escherichia coli at 20 uM using cholesterol as substrate measured after 30 mins in presence of cytochrome P450 oxidoreductase by gas chromatography-mass spectrometry. In outline:
as §1

The species entered for data set [6] is Homo sapiens. In words: Activation of recombinant human C-terminal 4His-tagged CYP46A1 delta(2 to 50) K358R mutant expressed in Escherichia coli at 20 uM using cholesterol as substrate measured after 30 mins in presence of cytochrome P450 oxidoreductase by gas chromatography-mass spectrometry. The gist of the method: as §1
Data set [7] addresses T1, Cholesterol 24-hydroxylase (Homo sapiens, UniProt Q9Y6A2). The data set can be described thus: Inhibition of recombinant human C-terminal 4His-tagged CYP46A1 delta(2 to 50) mutant expressed in Escherichia coli at 60 to 100 uM using cholesterol as substrate measured after 30 mins in presence of cytochrome P450 oxidoreductase by gas chromatography-mass spectrometry. The format is ADME. To be noted: 0.5 h. The gist of the method:
(§2)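 Concentration-dependence curves with test compound at 0–100 μM (2% final methanol). Enzyme: 0.5 μM Δ(2-50)CYP46A1 plus 1.0 μM P450 oxidoreductase. Buffer: KPi pH 7.2, 100 mM NaCl, dilauroylphosphatidylcholine, 40 μM cholesterol, catalase, NADPH-regenerating system. Run 30 min at 37 °C. 24-Hydroxycholesterol quantified by GC-MS with a deuterated internal standard, expressed as nmol/nmol P450/min; mean ± SD, three experiments.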

The species named for data set [8] is Homo sapiens. The data set can be described thus: Activation of recombinant human C-terminal 4His-tagged CYP46A1 delta(2 to 50) F416A mutant expressed in Escherichia coli at 20 uM using cholesterol as substrate measured after 30 mins in presence of cytochrome P450 oxidoreductase by gas chromatography-mass spectrometry. The gist of the method:
as §1

Data set [9] relates to Cholesterol 24-hydroxylase (Homo sapiens), Q9Y6A2 [UNDEFINED MUTATION]. The data set can be described thus: Activation of recombinant human C-terminal 4His-tagged CYP46A1 delta(2 to 50) mutant expressed in Escherichia coli using cholesterol as substrate measured after 30 mins in presence of cytochrome P450 oxidoreductase by gas chromatography-mass spectrometry. In outline:
as §2

For data set [10] the test system is unchanged. In words: Activation of recombinant human C-terminal 4His-tagged CYP46A1 delta(2 to 50) mutant expressed in Escherichia coli at 20 uM using cholesterol as substrate measured after 30 mins in presence of cytochrome P450 oxidoreductase by gas chromatography-mass spectrometry relative to control. In outline:
as §1

The test system is the same in data set [11]. The data set can be described thus: Activation of recombinant human C-terminal 4His-tagged CYP46A1 delta(2 to 50) mutant expressed in Escherichia coli at 20 uM using cholesterol as substrate measured after 30 mins in presence of cytochrome P450 oxidoreductase and L-Glu by gas chromatography-mass spectrometry relative to control. In outline:
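Co-incubation of 100 μM L-Glu with 20 μM test compound, 0.5 μM Δ(2-50)CYP46A1 and 1.0 μM P450 oxidoreductase. Buffer: 50 mM KPi pH 7.2, 100 mM NaCl, phospholipid, 40 μM cholesterol, NADPH-regenerating system. Run 30 min at 37 °C. 24-Hydroxycholesterol measured by GC-MS with a deuterated internal standard. Fold activation relative to control; mean ± SD of three experiments.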

The species named for data set [12] is Homo sapiens. In words: Activation of recombinant human C-terminal 4His-tagged CYP46A1 delta(2 to 50) Y427F mutant expressed in Escherichia coli at 20 uM using cholesterol as substrate measured after 30 mins in presence of cytochrome P450 oxidoreductase by gas chromatography-mass spectrometry. In outline:
as §1

The target in data set [13] is T1, Cholesterol 24-hydroxylase. In words: Inhibition of recombinant human C-terminal 4His-tagged CYP46A1 delta(2 to 50) mutant expressed in Escherichia coli at up to 100 uM using cholesterol as substrate measured after 30 mins in presence of cytochrome P450 oxidoreductase by gas chromatography-mass spectrometry. The format is ADME. The conditions noted are these: 0.5 h. In outline: as §2

From ChEMBL document CHEMBL4613214, “In Vitro Activation of Cytochrome P450 46A1 (CYP46A1) by Efavirenz-Related Compounds” (J Med Chem, 2020) come the findings set out here.

Active and inactive are the calls of the source. The calls are words filed in the database; no cut-off is given here.

T1 sequence (Q9Y6A2 whole entry, looked up, stated change not applied): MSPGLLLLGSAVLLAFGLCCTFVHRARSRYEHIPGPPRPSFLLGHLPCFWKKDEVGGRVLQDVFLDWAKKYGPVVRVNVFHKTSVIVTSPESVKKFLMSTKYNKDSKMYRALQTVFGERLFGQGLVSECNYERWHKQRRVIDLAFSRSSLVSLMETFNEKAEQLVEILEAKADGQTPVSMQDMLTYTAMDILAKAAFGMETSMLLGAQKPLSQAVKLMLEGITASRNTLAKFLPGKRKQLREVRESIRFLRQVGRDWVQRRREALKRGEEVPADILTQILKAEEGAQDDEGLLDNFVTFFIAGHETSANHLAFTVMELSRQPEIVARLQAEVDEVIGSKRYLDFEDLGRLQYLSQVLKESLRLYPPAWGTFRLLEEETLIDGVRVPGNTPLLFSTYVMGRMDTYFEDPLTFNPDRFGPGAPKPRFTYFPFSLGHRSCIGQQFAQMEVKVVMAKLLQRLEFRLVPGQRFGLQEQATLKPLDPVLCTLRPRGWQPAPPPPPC
Cholesterol 24-hydroxylase (Homo sapiens), Q9Y6A2 [UNDEFINED MUTATION], sequence (Q9Y6A2 whole entry, looked up, stated change not applied): as above

Consider `O=C1Nc2ccc(Cl)cc2[C@@](C#CC2CC2)(C(F)(F)F)O1` [EFAVIRENZ], for which the outcome in the data set filed under Homo sapiens [1], in the data set listed under Homo sapiens [2], in the data set filed under Homo sapiens [5], in the data set filed under Homo sapiens [6] and in the data set listed under Homo sapiens [8] was inactive. Also, the result in the data set filed under Homo sapiens [3] and in the data set listed under Homo sapiens [4] was Active. Also, the “inhibition (INH)” value in data set [7] is reported as “Active”.

`O=C1Nc2c(O)cc(Cl)cc2C(C#CC2CC2)(C(F)(F)F)O1` (racemic): the Activity entry in [9] is “Dose-dependent effect”. The “inhibition (INH)” value in [7] is reported as “Not Active”.

For the molecule `O=C1CC(C#CC2CC2)(C(F)(F)F)c2cc(Cl)ccc2N1` (racemic), the outcome in the data set filed under Homo sapiens [1], in the data set filed under Homo sapiens [2], in the data set filed under Homo sapiens [5], in the data set filed under Homo sapiens [6], in the data set filed under Homo sapiens [12] and in the data set listed under Homo sapiens [8] was inactive. The fold change (FC) in data set [10] worked out at 3.9; in [11], 4.6. Besides, the Activity entry in data set [9] is “Dose-dependent effect”. Also, the outcome in the data set listed under Homo sapiens [3] and in the data set listed under Homo sapiens [4] was Active. In data set [7], the “inhibition (INH)” value was “Not Active”.

Turning to `FC(F)(F)[C@@]1(C#CC2CC2)OCNc2ccc(Cl)cc21`, the outcome in the data set listed under Homo sapiens [1], in the data set listed under Homo sapiens [2], in the data set filed under Homo sapiens [5], in the data set filed under Homo sapiens [6], in the data set listed under Homo sapiens [12] and in the data set filed under Homo sapiens [8] was Active. Also, in [10], the fold change (FC) was determined as 2.5. Besides, the Activity entry in data set [9] was “Dose-dependent effect”. The outcome (in the data set listed under Homo sapiens [3]; in the data set filed under Homo sapiens [4]; in data set [11]) was inactive. In [13], the “inhibition (INH)” value is “Not Active”.

As for `O=C1Nc2c(O)cc(Cl)cc2[C@@](C#CC2CC2)(C(F)(F)F)O1`, the outcome in the data set listed under Homo sapiens [1], in the data set listed under Homo sapiens [2], in the data set filed under Homo sapiens [3], in the data set filed under Homo sapiens [4], in the data set filed under Homo sapiens [5] and in the data set listed under Homo sapiens [6] was Active. Further, the result in the data set filed under Homo sapiens [12] and in the data set listed under Homo sapiens [8] was Active. Further, the fold change (FC) in data set [10] amounted to 6.2; in [11], 7.4. The Activity result in data set [9] was “Dose-dependent effect”. Further, the “inhibition (INH)” value in [7] was “Not Active”.

Consider `CCCC#CC1(C(F)(F)F)OC(=O)Nc2ccc(Cl)cc21` (racemic), for which the result in the data set filed under Homo sapiens [1], in the data set filed under Homo sapiens [2], in the data set listed under Homo sapiens [5], in the data set filed under Homo sapiens [6], in the data set listed under Homo sapiens [12] and in the data set listed under Homo sapiens [8] was inactive. The fold change (FC) in data set [10] stood at 3.1; in data set [11] it was 3.7. For the same molecule, the Activity entry in [9] was “Dose-dependent effect”. The result in the data set listed under Homo sapiens [3] and in the data set listed under Homo sapiens [4] was Active. Further, the “inhibition (INH)” value in data set [7] is “Not Active”.

Consider `CC1Nc2ccc(Cl)cc2C(C#CC2CC2)(C(F)(F)F)O1` (racemic), for which the result in the data set listed under Homo sapiens [1], in the data set filed under Homo sapiens [2], in the data set filed under Homo sapiens [5], in the data set listed under Homo sapiens [6], in the data set filed under Homo sapiens [12] and in the data set listed under Homo sapiens [8] was Active. The fold change (FC) in data set [10] came to 2.6. In addition, the Activity result in data set [9] is “Dose-dependent effect”. The outcome (in the data set filed under Homo sapiens [3]; in the data set listed under Homo sapiens [4]; in data set [11]) was inactive. The “inhibition (INH)” value in data set [7] is on record as “Not Active”.

Turning to `O=C1Cc2ccc(Cl)cc2C(C#CC2CC2)(C(F)(F)F)O1` (racemic), the result in the data set listed under Homo sapiens [1], in the data set filed under Homo sapiens [2], in the data set listed under Homo sapiens [3], in the data set listed under Homo sapiens [4], in the data set filed under Homo sapiens [5] and in the data set listed under Homo sapiens [6] was Active. In addition, the result in the data set filed under Homo sapiens [12] and in the data set listed under Homo sapiens [8] was Active. Also, the values for the fold change (FC) in data set [10] and in data set [11] were 1.9 and 2.8, respectively. Also, in [13], the “inhibition (INH)” value is “Not Active”.

For the molecule `O=C1Nc2cc(O)c(Cl)cc2C(C#CC2CC2)(C(F)(F)F)O1` (racemic), the outcome in the data set listed under Homo sapiens [1], in the data set filed under Homo sapiens [2], in the data set filed under Homo sapiens [3], in the data set listed under Homo sapiens [4], in the data set filed under Homo sapiens [5] and in the data set listed under Homo sapiens [6] was Active. The outcome in the data set listed under Homo sapiens [12] and in the data set listed under Homo sapiens [8] was Active. Moreover, the fold change (FC) in data set [10] was found to be 5.8; in [11] it was 6.8. Also, in data set [9], the Activity entry is “Dose-dependent effect”. In addition, the “inhibition (INH)” value in data set [7] is “Not Active”.
